Experimental data: article PMC4814157 (ACS chemical biology, 2011)
Numbering of substitutions follows the chain as printed. “Also recorded” adds a separate entry of the source. Values belong to the compound of their own block, whether it stands above or below them.

Tests used:
Scp1 [1] = target: T1, Scp1 (Homo sapiens, UniProt Q9GZU7); assay: pNPP assay of Scp1 phosphatase activity; format: biochemical
T1 sequence (Q9GZU7 77-256): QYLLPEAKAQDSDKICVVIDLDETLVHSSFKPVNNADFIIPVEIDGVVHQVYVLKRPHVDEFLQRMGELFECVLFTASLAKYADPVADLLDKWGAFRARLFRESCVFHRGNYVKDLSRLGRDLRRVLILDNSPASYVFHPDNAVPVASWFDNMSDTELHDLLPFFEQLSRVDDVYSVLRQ

Scp1 L155A mutant = target: T2, Scp1 L155A mutant (Homo sapiens, UniProt Q9GZU7, L155A); assay: pNPP assay, Scp1 L155A mutant; format: biochemical
T2 sequence (Q9GZU7 77-256 L155A): T1 sequence (Q9GZU7 77-256) with L79A
How it was run: (§1)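 Point mutants of human Scp1 (residues 77–256; E. coli BL21(DE3), Ni-NTA purified), 50 ng each. Each was preincubated with inhibitor 10 min at RT in pH 5.5 Tris-acetate buffer with 10 mM MgCl2, 0.02% Triton X-100, 1% DMSO. pNPP near Km was added and hydrolysis ran 10–15 min at 37 °C. Reactions were quenched with 0.25 N NaOH and read at 410 nm. IC50 was fitted from concentration–response curves (0–100 µM inhibitor).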

S. pombe Fcp1 = target: T3, S. pombe Fcp1 (Schizosaccharomyces pombe, UniProt Q9P376); assay: pNPP assay, concentration-response on Fcp1; format: biochemical; details: up to 0.1 mM rabeprazole, substrate comparable to Km
T3 sequence (Q9P376 148-641): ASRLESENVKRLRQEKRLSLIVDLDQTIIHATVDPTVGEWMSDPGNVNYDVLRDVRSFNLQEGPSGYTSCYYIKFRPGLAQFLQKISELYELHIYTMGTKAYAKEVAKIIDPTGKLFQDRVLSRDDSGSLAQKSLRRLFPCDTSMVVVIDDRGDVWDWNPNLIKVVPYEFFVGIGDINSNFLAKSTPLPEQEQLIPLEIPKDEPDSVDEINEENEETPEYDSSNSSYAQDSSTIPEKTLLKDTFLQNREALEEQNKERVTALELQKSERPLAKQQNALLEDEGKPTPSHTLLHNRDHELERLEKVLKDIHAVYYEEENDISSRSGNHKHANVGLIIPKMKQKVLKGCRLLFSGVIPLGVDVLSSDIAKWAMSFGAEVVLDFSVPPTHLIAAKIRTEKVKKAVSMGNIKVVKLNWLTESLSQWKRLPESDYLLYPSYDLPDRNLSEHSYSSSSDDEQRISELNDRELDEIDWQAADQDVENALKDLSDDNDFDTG

Scp1 V127A mutant = target: T4, Scp1 V127A mutant (Homo sapiens, UniProt Q9GZU7, V127A); assay: pNPP assay, Scp1 V127A mutant; format: biochemical
T4 sequence (Q9GZU7 77-256 V127A): T1 sequence (Q9GZU7 77-256) with V51A
How it was run: as §1

[2] = target: T5, bacteriophage λ Ser/Thr phosphoprotein phosphatase (λPPase) (Escherichia phage lambda, UniProt P03772); assay: Inhibition of λPPase; format: biochemical; details: up to 1 mM concentration (data not shown)
T5 sequence (P03772 1-221): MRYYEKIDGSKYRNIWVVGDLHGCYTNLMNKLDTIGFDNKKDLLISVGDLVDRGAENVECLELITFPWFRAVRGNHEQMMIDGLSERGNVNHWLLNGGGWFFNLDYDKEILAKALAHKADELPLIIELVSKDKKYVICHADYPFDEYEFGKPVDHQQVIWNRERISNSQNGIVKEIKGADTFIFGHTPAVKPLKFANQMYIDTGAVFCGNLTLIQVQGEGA

Scp1 [3] = target: T1, Scp1; assay: Differential scanning fluorimetry, thermal stability of Scp1; format: binding; details: 20 µM protein, 100 µM rabeprazole; 57.8 °C in absence of compound
human Dullard = target: T6, human Dullard (Homo sapiens, UniProt O95476); assay: pNPP assay, concentration-response on Dullard; format: biochemical; details: up to 0.1 mM rabeprazole, substrate comparable to Km
T6 sequence (O95476 46-244): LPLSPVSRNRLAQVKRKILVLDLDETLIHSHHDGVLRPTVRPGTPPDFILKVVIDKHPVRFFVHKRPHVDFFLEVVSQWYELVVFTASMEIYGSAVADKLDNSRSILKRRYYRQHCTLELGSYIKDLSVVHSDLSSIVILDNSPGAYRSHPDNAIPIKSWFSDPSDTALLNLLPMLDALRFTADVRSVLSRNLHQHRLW

Scp1 K157A mutant = target: T7, Scp1 K157A mutant (Homo sapiens, UniProt Q9GZU7, K157A); assay: pNPP assay, Scp1 K157A mutant; format: biochemical
T7 sequence (Q9GZU7 77-256 K157A): T1 sequence (Q9GZU7 77-256) with K81A
How it was run: as §1

Scp1 [4] = target: T1, Scp1; assay: Malachite green assay with CTD-derived phosphorylated peptide; format: biochemical
How it was run: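 Human Scp1 (residues 77–256, E. coli BL21(DE3)-expressed, Ni-NTA purified), 5 ng, acting on a 17-mer Ser5-phosphorylated CTD peptide. Reaction ran 3 min at 37 °C, was quenched with malachite green reagent, and read at 620 nm. IC50 used substrate near Km with 0–100 µM inhibitor. Km came from peptide at 0.01–0.4 mM; Ki from peptide titrations without and with inhibitor.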

Scp1 F106E mutant = assay: pNPP assay, Scp1 F106E mutant; format: biochemical, human
How it was run: as §1

[5] = test system: Scp1 Tyr158 to Ala mutant; assay: pNPP assay, Scp1 Tyr158 to Ala mutant; format: biochemical, human
How it was run: as §1

Scp1 [6] = target: T1, Scp1; assay: Concentration-response assay of rabeprazole analogues on Scp1; format: biochemical

SMILES: COCCCOc1ccnc(C[S+]([O-])c2nc3ccccc3[nH]2)c1C (stereo not drawn) [rabeprazole]
IC50 (Scp1 [1]): 4 ± 0.7 µM
mechanism of inhibition (Scp1 [1]; against pNPP): mixed inhibitor
Ki′ (Scp1 [1]; pNPP as the substrate, steady-state kinetics): 10 ± 2 µM
change of IC50 versus wildtype Scp1 (Scp1 L155A mutant): moderately increased IC50
inhibition of Fcp1 (S. pombe Fcp1): no inhibition
change of IC50 versus wildtype Scp1 (Scp1 V127A mutant): moderately increased IC50
inhibition of λPPase [2]: no inhibition
melting temperature of Scp1 in the presence of the compound (Scp1 [3]): 59.1 °C
inhibition of Dullard (human Dullard): no inhibition
change of IC50 versus wildtype Scp1 (Scp1 K157A mutant): moderately increased IC50
IC50 (Scp1 [4]): 9 ± 3 µM
Ki (Scp1 [4]): 5 ± 1 µM
mechanism of inhibition (Scp1 [4]; CTD-derived phosphorylated peptide as the substrate): competitive inhibitor
increase of IC50 versus wildtype Scp1 (Scp1 F106E mutant): at least 10 fold
loss of inhibition versus wildtype Scp1 [5]: at least 10 fold

inhibition of Scp1 (Scp1 [6]): did not show any inhibition
SMILES: COCCCOc1ccnc(CS(=O)(=O)c2nc3ccccc3[nH]2)c1C [Rabeprazole sulfone]

inhibition of Scp1 (Scp1 [6]): no inhibition
SMILES: COCCCOc1cc[n+]([O-])c(C[S+]([O-])c2nc3ccccc3[nH]2)c1C (stereo not drawn) [Rabeprazole N-oxide]

SMILES: Cc1c(OCC(F)(F)F)ccnc1C[S+]([O-])c1nc2ccccc2[nH]1 (stereo not drawn) [lansoprazole]
inhibition of Scp1 (Scp1 [6]): no inhibition; also recorded: does not inhibit
